Experimental data collected from several papers.
Compare with care: the assays were run in different laboratories.
Medium: Caco-2

CCn1cc(C2CC2)c2c(Cc3ccc(C(F)(F)F)nc3)n(C)nc2c1=O  Papp A→B: 38.7 ×10⁻⁶ cm/s
CC(C)C[C@H](NC(=O)[C@@H]1COCCCCCC(=O)NCC(=O)N2CCC[C@H]2C(=O)N1)C(=O)[C@@]1(C)CO1  Papp A→B (10 µM; 2 h; pH 7.4): 0.454 ×10⁻⁶ cm/s
Cc1c(C(=O)O)ccc2c3n(nc12)[C@@H]1[C@H](C3)N(CC2CC2)[C@@]2(C(=O)Nc3cc(Cl)ccc32)[C@H]1c1cccc(Cl)c1F  Papp A→B: 84 ×10⁻⁶ cm/s
C[C@H]1O[C@@H](O[C@H]2[C@@H](O)C[C@H](O[C@H]3[C@@H](O)C[C@H](O[C@H]4CC[C@@]5(C)[C@H](CC[C@@H]6[C@@H]5C[C@@H](O)[C@]5(C)[C@@H](C7=CC(=O)OC7)CC[C@]65O)C4)O[C@@H]3C)O[C@@H]2C)C[C@H](O)[C@@H]1O  Papp A→B (5 µM; 2 h): 0.27 ×10⁻⁶ cm/s
Cc1c(N(C)C)ccc2cc(C(=O)NS(=O)(=O)c3ccccc3-c3ccccc3)oc12  Papp B→A (2 µM; 2 h; pH 7.2): 14.3 ×10⁻⁶ cm/s
CCCCC(CC)CNC(=N)NC(=N)NCCCCCCNC(=N)NC(=N)NCC(CC)CCCC (stereo not shown)  Papp B→A (5 µM; 2 h): 0.37 ×10⁻⁶ cm/s
O=C(O)c1cn(-c2ccc(-c3ccc(C(=O)N4CCNCC4)cc3)cc2)cc(O)c1=O  Papp A→B: 0.2 ×10⁻⁶ cm/s
Cn1nc2c(=O)n(C3CC3)ncc2c1[C@](O)(c1cnc(C(F)(F)F)c(Cl)c1)C(F)(F)F  Papp A→B: 43.4 ×10⁻⁶ cm/s
N#Cc1cc(-c2ccc(C(=O)N3CCNCC3)cc2)ccc1-n1cc(O)c(=O)c(C(=O)O)c1  Papp A→B: 0.3 ×10⁻⁶ cm/s
N#C[C@@]12C[C@@H]1[C@@H](n1cnc3c(N[C@@H](C4CCC4)C4CC4)nc(I)nc31)[C@H](O)[C@@H]2O  Papp A→B: 5.97 ×10⁻⁶ cm/s
